In ChEMBL document CHEMBL1240380, “Acinetobacter baumannii increases tolerance to antibiotics in response to monovalent cations” (Antimicrob Agents Chemother, 2010):
The source made the active and inactive calls. No cut-off for these calls is given here.

Legend:
Type in all cases: functional, organism-based
Acinetobacter baumannii [1] = assay: Antibacterial activity against Acinetobacter baumannii isolate 2824 isolated from human urine
Acinetobacter baumannii [2] = assay: Antibacterial activity against Acinetobacter baumannii isolate 5191 isolated from human urine
Acinetobacter baumannii [3] = assay: Antibacterial activity against Acinetobacter baumannii isolate 510 isolated from human sputum
Acinetobacter baumannii [4] = assay: Antibacterial activity against Acinetobacter baumannii isolate 4860 isolated from human urine
Acinetobacter baumannii [5] = assay: Antibacterial activity against Acinetobacter baumannii isolate 2898 isolated from human ankle
Acinetobacter baumannii [6] = assay: Antibacterial activity against Acinetobacter baumannii ATCC 17978 isolated from human CSF
Acinetobacter baumannii [7] = assay: Antibacterial activity against Acinetobacter baumannii using MHB medium assessed as bacterial growth at 0.09 mg/L in presence of 150 mM of KCl
How it was run: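 Growth-curve challenge with 150 mM KCl in place of NaCl. Overnight cultures were diluted 1:100 in NaCl-free MHB and grown to OD600 0.4. They were then diluted to 10^5 CFU/ml in MHB with or without 150 mM KCl, plus antibiotic. Cultures ran in triplicate for 12 h at 37°C with shaking at 180 rpm, and OD600 was read every 2 h.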

Acinetobacter baumannii [8] = assay: Antibacterial activity against Acinetobacter baumannii ATCC 17978 assessed as bacterial growth at 0.09 mg/L in presence of 150 mM NaCl
How it was run: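 Overnight cultures were diluted 1:100 in NaCl-free MHB and grown to OD600 0.4. They were then diluted to 10^5 CFU/ml in MHB with or without 150 mM NaCl, plus or minus antibiotic. Growth was run in triplicate for 12 h at 37°C with shaking at 180 rpm, and OD600 was read every 2 h.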

Row | SMILES | Activity (Acinetobacter baumannii [1]) | Activity (Acinetobacter baumannii [2]) | Activity (Acinetobacter baumannii [3]) | Activity (Acinetobacter baumannii [4]) | Activity (Acinetobacter baumannii [5]) | Activity (Acinetobacter baumannii [6]) | Activity (Acinetobacter baumannii [7]) | Activity (Acinetobacter baumannii [8])
1 | O=C(O)c1cn(C2CC2)c2cc(N3CCNCC3)c(F)cc2c1=O | inactive | inactive | inactive | inactive | inactive |  |  | 
2 | CO/N=C(\C(=O)N[C@@H]1C(=O)N2C(C(=O)O)=C(COC(C)=O)CS[C@H]12)c1csc(N)n1 | inactive | inactive | inactive | inactive | inactive |  |  | 
3 | CO/N=C(\C(=O)N[C@@H]1C(=O)N2C(C(=O)[O-])=C(C[N+]3(C)CCCC3)CS[C@H]12)c1csc(N)n1 | inactive | inactive | inactive | inactive | inactive | Active |  | 
4 | C[C@H]1COc2c(N3CCN(C)CC3)c(F)cc3c(=O)c(C(=O)O)cn1c23 | inactive | inactive |  | inactive |  |  | inactive | inactive
5 | CN(C)[C@@H]1C(O)=C(C(N)=O)C(=O)[C@@]2(O)C(O)=C3C(=O)c4c(O)cccc4[C@@](C)(O)[C@H]3C[C@@H]12 | inactive | inactive |  | inactive |  |  |  | 
6 | NC[C@H]1O[C@H](O[C@H]2[C@H](O)[C@@H](O[C@H]3O[C@H](CO)[C@@H](O)[C@H](N)[C@H]3O)[C@H](N)C[C@@H]2N)[C@H](N)C[C@@H]1O | inactive | inactive | inactive | inactive | inactive | Active |  | 
7 | C[C@@H](O)[C@H]1C(=O)N2C(C(=O)O)=C(S[C@@H]3CN[C@H](C(=O)N(C)C)C3)[C@H](C)[C@H]12 | Active |  | Active |  | Active | Active |  | 
